{
  "source": "ChEMBL document CHEMBL2021876",
  "about": "“New pyridobenzoxazepine derivatives derived from 5-(4-methylpiperazin-1-yl)-8-chloro-pyrido[2,3-b][1,5]benzoxazepine (JL13): chemical synthesis and pharmacological evaluation” (J Med Chem, 2012)",
  "key": {"[1]": {"assay": "In vivo displacement of [3H]Ketanserin from 5HT2A receptor in Sprague-Dawley rat entorhinal cortex at 13.75 mg/kg, ip qd for 28 days by autoradiography relative to control", "assay_type": "functional", "settings": "route intraperitoneal", "how_it_was_run": "(§1)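 Rats (male Sprague-Dawley, N = 8/group) given daily ip injections for 28 days versus vehicle. Brain sections preincubated 1 h RT in 50 mM Tris-HCl pH 7.7, then 1 h RT with 3.0 nM [3H]ketanserin plus 1 μM prazosin and 100 nM tetrabenazine. Nonspecific: 1 μM methysergide. Washes 2 × 30 min ice-cold. Readout fmol/mg tissue as % of control, mean ± SEM.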"}, "[2]": {"biological_target": "D(2) dopamine receptor (Rattus norvegicus) (UniProt P61169)", "sequence (P61169 whole entry)": "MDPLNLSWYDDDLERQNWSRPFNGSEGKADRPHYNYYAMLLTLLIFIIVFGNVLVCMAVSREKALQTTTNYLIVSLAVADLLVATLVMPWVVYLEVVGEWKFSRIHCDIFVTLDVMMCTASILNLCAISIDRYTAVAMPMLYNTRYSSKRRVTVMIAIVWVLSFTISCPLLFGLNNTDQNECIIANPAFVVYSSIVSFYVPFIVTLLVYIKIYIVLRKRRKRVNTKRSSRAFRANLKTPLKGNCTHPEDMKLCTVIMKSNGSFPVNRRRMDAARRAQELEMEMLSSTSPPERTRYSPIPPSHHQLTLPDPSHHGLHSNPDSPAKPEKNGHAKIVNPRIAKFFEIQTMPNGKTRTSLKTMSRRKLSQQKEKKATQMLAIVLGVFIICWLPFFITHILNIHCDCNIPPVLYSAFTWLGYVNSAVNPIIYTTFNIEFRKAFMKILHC", "assay": "In vivo displacement of [3H]Nemonapride from dopamine D2 receptor in Sprague-Dawley rat entorhinal cortex at 13.75 mg/kg, ip qd for 28 days by autoradiography relative to control", "assay_type": "functional, organism-based", "set-up": "dose 13.75 mg/kg", "how_it_was_run": "(§2)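 Male Sprague-Dawley rats, N = 8/group, daily ip dosing for 28 days with vehicle controls; cryostat sections (10 μm) preincubated 1 h RT. Incubation 1 h RT in 50 mM Tris-HCl pH 7.4, 120 mM NaCl, 5 mM KCl, 2 mM CaCl2, 1 mM MgCl2 with 1 nM [3H]nemonapride, 0.5 μM DTG, 0.1 μM pindolol. Nonspecific: 10 μM S(−)-sulpiride. Values fmol/mg tissue, % of control.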"}, "[3]": {"assay": "In vivo displacement of [3H]Nemonapride from dopamine D4 receptor in Sprague-Dawley rat medial-prefrontal cortex at 13.75 mg/kg, ip qd for 28 days by autoradiography relative to control", "assay_type": "functional", "settings": "route intraperitoneal"}, "[4]": {"assay": "In vivo displacement of [3H]Nemonapride from dopamine D4 receptor in Sprague-Dawley rat dorsolateral frontal cortex at 13.75 mg/kg, ip qd for 28 days by autoradiography relative to control", "assay_type": "functional", "settings": "route intraperitoneal"}, "[5]": {"assay": "In vivo displacement of [3H]Nemonapride from dopamine D4 receptor in Sprague-Dawley rat nucleus accumbens at 13.75 mg/kg, ip qd for 28 days by autoradiography relative to control", "assay_type": "functional", "settings": "route intraperitoneal"}, "[6]": {"system": "Hippocampus", "assay": "In vivo displacement of [3H]Nemonapride from dopamine D4 receptor in Sprague-Dawley rat hippocampus at 13.75 mg/kg, ip qd for 28 days by autoradiography relative to control", "assay_type": "functional", "settings": "route intraperitoneal"}, "[7]": {"system": "Caudate-putamen", "assay": "In vivo displacement of [3H]8-OH-DPAT from 5HT1A receptor in Sprague-Dawley rat medial part of caudate putamen at 13.75 mg/kg, ip qd for 28 days by autoradiography relative to control", "assay_type": "functional", "settings": "route intraperitoneal", "how_it_was_run": "(§3)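 Male Sprague-Dawley rats (200−225 g, N = 8/group) dosed ip once daily for 28 days, vehicle controls, decapitated; 10 μm frozen coronal sections. Preincubation 1 h RT in 50 mM Tris-HCl pH 7.6, 0.1% ascorbic acid, 4 mM CaCl2, 10 μM pargyline; then 1 h RT with 2.0 nM [3H]8-OH-DPAT. Nonspecific: 1 μM 5-HT. Saturating conditions; binding in fmol/mg tissue, % of control, mean ± SEM.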"}, "[8]": {"system": "Caudate-putamen", "assay": "In vivo displacement of [3H]8-OH-DPAT from 5HT1A receptor in Sprague-Dawley rat lateral part of caudate putamen at 13.75 mg/kg, ip qd for 28 days by autoradiography relative to control", "assay_type": "functional", "settings": "route intraperitoneal", "how_it_was_run": "as §3"}, "[9]": {"biological_target": "Serotonin 1a (5-HT1a) receptor/Adrenergic receptor alpha-1 (Rattus norvegicus) (UniProt P15823+P23944+P43140+P19327)", "assay": "In vivo displacement of [3H]8-OH-DPAT from 5HT1A receptor in Sprague-Dawley rat entorhinal cortex at 13.75 mg/kg, ip qd for 28 days by autoradiography relative to control", "assay_type": "functional, organism-based", "set-up": "dose 13.75 mg/kg", "how_it_was_run": "as §3"}, "[10]": {"assay": "In vivo displacement of [3H]Ketanserin from 5HT2A receptor in Sprague-Dawley rat medial-prefrontal cortex at 13.75 mg/kg, ip qd for 28 days by autoradiography relative to control", "assay_type": "functional", "settings": "route intraperitoneal", "how_it_was_run": "as §1"}, "[11]": {"system": "Hippocampus", "assay": "In vivo displacement of [3H]Ketanserin from 5HT2A receptor in Sprague-Dawley rat hippocampus CA1 region at 13.75 mg/kg, ip qd for 28 days by autoradiography relative to control", "assay_type": "functional", "settings": "route intraperitoneal", "how_it_was_run": "as §1"}, "[12]": {"biological_target": "T1, Alpha-2A adrenergic receptor (Homo sapiens, UniProt P08913)", "T1 sequence (P08913 whole entry)": "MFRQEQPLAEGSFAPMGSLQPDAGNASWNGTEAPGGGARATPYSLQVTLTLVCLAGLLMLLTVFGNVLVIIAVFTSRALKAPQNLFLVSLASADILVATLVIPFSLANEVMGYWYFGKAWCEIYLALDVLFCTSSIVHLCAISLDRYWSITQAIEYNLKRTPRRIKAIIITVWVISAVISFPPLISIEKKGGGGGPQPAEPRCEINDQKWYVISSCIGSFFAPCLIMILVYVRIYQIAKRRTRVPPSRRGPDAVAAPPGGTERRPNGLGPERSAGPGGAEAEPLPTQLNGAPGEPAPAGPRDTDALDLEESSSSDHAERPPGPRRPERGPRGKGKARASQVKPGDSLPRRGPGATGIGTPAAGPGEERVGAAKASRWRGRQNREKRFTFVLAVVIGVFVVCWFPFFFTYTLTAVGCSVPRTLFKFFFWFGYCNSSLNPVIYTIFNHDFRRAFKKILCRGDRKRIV", "assay": "Displacement of [3H]-MK-912 from human cloned adrenergic alpha2A receptor expressed in insect Sf9 membranes after 60 mins by liquid scintillation counting", "assay_type": "cell membranes", "how_it_was_run": "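Membranes from Sf9 cells expressing cloned human α2A-adrenoceptor. Nonspecific binding defined with 10 μM WB4101. Filtered on GF/C and counted by scintillation.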"}, "[13]": {"system": "Caudate-putamen", "assay": "In vivo displacement of [3H]SCH-23390 from dopamine D1 receptor in Sprague-Dawley rat lateral part of caudate putamen at 13.75 mg/kg, ip qd for 28 days by autoradiography relative to control", "assay_type": "functional", "settings": "route intraperitoneal", "how_it_was_run": "(§4)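 Forebrain sections from male Sprague-Dawley rats (N = 8/group) after 28 days of daily ip injections versus vehicle. Incubation 1 h RT in 50 mM Tris-HCl pH 7.4, 120 mM NaCl, 5 mM KCl, 2 mM CaCl2, 1 mM MgCl2 with 1 nM [3H]SCH-23390 and 100 nM ketanserin. Nonspecific: 1 μM cis-flupenthixol. Saturating conditions; fmol/mg tissue, % of control.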"}, "[14]": {"system": "Hippocampus", "assay": "In vivo displacement of [3H]SCH-23390 from dopamine D1 receptor in Sprague-Dawley rat hippocampus at 13.75 mg/kg, ip qd for 28 days by autoradiography relative to control", "assay_type": "functional", "settings": "route intraperitoneal", "how_it_was_run": "as §4"}, "[15]": {"biological_target": "D(2) dopamine receptor (Rattus norvegicus) (UniProt P61169)", "assay": "In vivo displacement of [3H]Nemonapride from dopamine D2 receptor in Sprague-Dawley rat medial-prefrontal cortex at 13.75 mg/kg, ip qd for 28 days by autoradiography relative to control", "assay_type": "functional, organism-based", "set-up": "dose 13.75 mg/kg", "how_it_was_run": "as §2"}, "[16]": {"system": "Caudate-putamen", "assay": "In vivo displacement of [3H]Nemonapride from dopamine D2 receptor in Sprague-Dawley rat medial of caudate putamen at 13.75 mg/kg, ip qd for 28 days by autoradiography relative to control", "assay_type": "functional", "settings": "route intraperitoneal", "how_it_was_run": "as §2"}, "[17]": {"system": "Hippocampus", "assay": "In vivo displacement of [3H]Nemonapride from dopamine D2 receptor in Sprague-Dawley rat hippocampus at 13.75 mg/kg, ip qd for 28 days by autoradiography relative to control", "assay_type": "functional", "settings": "route intraperitoneal", "how_it_was_run": "as §2"}},
  "data": [
    {"smiles": "Clc1ccc2c(c1)N=C(N1CCNCC1)c1cccnc1O2", "values": [
      {"measurement": "inhibition in vivo at 13.75 mg/kg", "setting": "[1]", "result": 90, "unit": "%"},
      {"measurement": "inhibition", "setting": "[2]", "result": 96, "unit": "%"},
      {"measurement": "inhibition in vivo at 13.75 mg/kg", "setting": "[3]", "result": 110, "unit": "%"},
      {"measurement": "inhibition in vivo at 13.75 mg/kg", "setting": "[4]", "result": 108, "unit": "%"},
      {"measurement": "inhibition in vivo at 13.75 mg/kg", "setting": "[5]", "result": 178, "unit": "%"},
      {"measurement": "inhibition in vivo at 13.75 mg/kg", "setting": "[6]", "result": 117, "unit": "%"},
      {"measurement": "inhibition in vivo at 13.75 mg/kg", "setting": "[7]", "result": 87, "unit": "%"},
      {"measurement": "inhibition in vivo at 13.75 mg/kg", "setting": "[8]", "result": 95, "unit": "%"},
      {"measurement": "inhibition", "setting": "[9]", "result": 103, "unit": "%"},
      {"measurement": "inhibition in vivo at 13.75 mg/kg", "setting": "[10]", "result": 56, "unit": "%"},
      {"measurement": "inhibition in vivo at 13.75 mg/kg", "setting": "[11]", "result": 96, "unit": "%"},
      {"measurement": "Ki", "setting": "[12]", "result": 729, "unit": "nM"},
      {"measurement": "inhibition in vivo at 13.75 mg/kg", "setting": "[13]", "result": 132, "unit": "%"},
      {"measurement": "inhibition in vivo at 13.75 mg/kg", "setting": "[14]", "result": 105, "unit": "%"},
      {"measurement": "inhibition", "setting": "[15]", "result": 141, "unit": "%"},
      {"measurement": "inhibition in vivo at 13.75 mg/kg", "setting": "[16]", "result": 110, "unit": "%"},
      {"measurement": "inhibition in vivo at 13.75 mg/kg", "setting": "[17]", "result": 134, "unit": "%"}
    ]}
  ]
}
